From PubChem BioAssay
PKA-R1A act – activators of PKA-R1A holoenzyme, primary screen, biochemical, fluorescence polarization, Cy5-IP20, bovine R1A, mouse PKAc; PKA-R1A dissociation; scaled: DMSO 0%, 113 µM cGMP 100%; activation, % at 11.4 µM; 0.083% of 340,000 active; AID 504707, 2011; cAMP-dependent protein kinase type I-alpha regulatory subunit (Bos taurus) + …;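 active = percent activation above the mean of all tested compounds plus 3 SD, cut at about 19% in these data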;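 also: higher means more PKAc released from R1A so a rise in polarization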
Tb MetRS inh – T. brucei MetRS inhibitors, primary screen, biochemical, luminescence. purified T. brucei MetRS, ATP depletion, Kinase-Glo luminescence. inhibition, % at 11.9 µM. 0.4% of 360,000 active. AID 624268, 2012;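 active = inhibition above a per-plate cutoff of the control wells' mean inhibition plus 3 SD, cut at about 5.5% in these data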;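 also: 0% = DMSO wells median and 100% = median of wells with control inhibitor compound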
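technique = Kinase-Glo luminescence, ATP depletion format | system = purified MetRS (methionyl-tRNA synthetase) enzyme from Trypanosoma brucei | timing = 15 min preincubation, 2 h reaction, all 25 °C | evaluation = percent inhibition versus plate control medians | dosing = single dose, 11.9 µM final nominal, 0.9% final DMSO | also added = substrates ATP, L-methionine and bulk Escherichia coli tRNA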
PKA-R2B activ – activators of PKA-R2B holoenzyme, primary screen, biochemical, fluorescence polarization, Cy5-IP20, human. cAMP-dependent protein kinase catalytic subunit beta (Homo sapiens) + cAMP-dependent …. PKA-R2B holoenzyme dissociation; R2B truncated from residue 108, S112A mutant; 0% DMSO only, 100% 113 µM cGMP. activation, % at 11.4 µM. 0.079% of 340,000 active. AID 504700, 2011;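 active = activation above a cutoff set at the mean over all compounds plus 3 SD, cut at about 18% in these data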;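 also: higher means more holoenzyme dissociation and a rise in polarization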
Target sequence (P31323 whole entry, looked up, other chains not shown, the tested form may be a part): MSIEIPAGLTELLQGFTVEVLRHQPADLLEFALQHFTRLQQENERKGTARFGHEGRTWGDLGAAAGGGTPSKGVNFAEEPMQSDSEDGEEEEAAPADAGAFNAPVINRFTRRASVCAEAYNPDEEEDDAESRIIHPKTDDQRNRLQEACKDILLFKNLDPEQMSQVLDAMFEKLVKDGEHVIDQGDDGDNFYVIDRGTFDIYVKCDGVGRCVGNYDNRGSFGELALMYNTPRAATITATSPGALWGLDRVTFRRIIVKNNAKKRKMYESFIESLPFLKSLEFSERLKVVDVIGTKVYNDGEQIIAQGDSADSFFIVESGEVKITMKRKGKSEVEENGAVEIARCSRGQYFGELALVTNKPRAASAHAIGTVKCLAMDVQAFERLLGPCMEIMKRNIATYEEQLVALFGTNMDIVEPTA
Rin1-Abl PPI inh – inhibitors of Rin1-Abl protein binding, primary screen, biochemical, TR-FRET; Tyrosine-protein kinase ABL1 (Homo sapiens) + Ras and Rab interactor 1 (Homo sapiens), …; inhibition, % at 7.35 µM; 0.4% of 360,000 active; AID 588664, 2011; in the data active = inhibition above about 5%, passing the limit was not always enough
Cardio protect – cardioprotection against H2O2-induced cell death, primary screen, uHTS, H9c2 cells, ATPLite luminescence. H9c2 cardiomyocytes, H2O2 injury protection, 2 h. protection from H2O2 cell death, % at 20 µM. 0.63% of 360,000 active;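 active = compounds giving at least 50% protection of heart cells from peroxide-induced death in the single-dose screen, raw or plate-pattern-corrected value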;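 also: 0% = DMSO wells with peroxide and 100% = DMSO wells without peroxide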
Rin1 Abl conf – Rin1-Abl binding inhibitor retest, confirmation, biochemical, TR-FRET. 49% of 1,300 active. purified proteins. AID 602124, 2011. inhibition, % at 7.35 µM. shares compounds with Rin1-Abl PPI inh
GFP quencher – GFP fluorescence inhibitors and quenchers, artefact control for Rin1-Abl interaction inhibitor project, biochemical; inhibition, % at 6.75 µM; 8.5% of 1,300 active; shares compounds with Rin1-Abl PPI inh; AID 602125, 2011; inhibitors/quenchers counterscreen;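 also: ABL1-eGFP fusion protein alone without its partner RIN1-SBP; 0% = protein with vehicle and 100% = wells lacking protein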
GFP quench DR – GFP fluorescence inhibitors and quenchers, dose response, artefact control for Rin1-Abl interaction inhibitor project, biochemical | IC50, µM | 230 tested, under 10 active | shares compounds with Rin1-Abl PPI inh | GFP fluorescence interference/quenching counterscreen; call rule not given here;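 also: ABL1-eGFP fusion protein alone without its RIN1 binding partner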
Tb MetRS conf – T. brucei MetRS inhibitors, confirmation, biochemical, luminescence. shares compounds with Tb MetRS inh. T. brucei MetRS enzyme, luminescence (ATP depletion). inhibition, % at 11.9 µM. 93% of 1,400 active; in the data active = inhibition above about 7%
Jurkat tox – Jurkat T cell cytotoxicity, cytotoxicity control for T. brucei MetRS inhibitor project, luminescence, high throughput; shares compounds with Tb MetRS inh; Jurkat cells viability, ATP luminescence; inhibition, % at 8.3 µM; 12% of 1,400 active; in the data active = inhibition above about 15%;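 also: 0% = vehicle and 100% = reference inhibitor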
TbMetRS FP orth – T. brucei MetRS inhibitors, orthogonal assay for T. brucei MetRS inhibitor project, biochemical, fluorescence polarization; shares compounds with Tb MetRS inh; purified T. brucei MetRS; inhibition, % at 11.9 µM; 44% of 1,400 active; in the data active = inhibition above about 17%;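 also: 0% = vehicle wells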
An asterisk follows results filed as active; nt = not tested or not shown. A selection: hits, their analogues and other compounds. The true share with any hit is near 1.5%. Rule as the data show it, unless noted: active = inhibition above about 6.5%; inactive = the rest.

SMILES	PKA-R1A act	Tb MetRS inh	PKA-R2B activ	Rin1-Abl PPI inh	Cardio protect	Tb MetRS conf	Jurkat tox	TbMetRS FP orth	others
Nc1nnc(COc2ccc(Br)cc2Br)s1	2	21*	-5	-1	-9	42*	4	20*
Cc1cccc(C)c1OCc1cc(C(=O)N2CCC[C@H]2C(N)=O)no1	5	0	7	1	-3	nt	nt	nt
CCc1ccc(NC(=O)Cn2c(=O)oc3cc(S(=O)(=O)N4CCOCC4)ccc32)cc1	0	15*	5	8.1*	-14	12*	1	5	Rin1 Abl conf=1;GFP quencher=-1
COc1ccc(NC(=O)c2cccc(Oc3ccc([N+](=O)[O-])cc3Cl)c2)cc1	0	0	2	4	-11	nt	nt	nt
CCN1CCN(CCCOc2ccc(Cl)cc2Br)CC1	-4	7.7*	-10	3	14	13*	8	6
COCCNC(=O)CS(=O)Cc1nc(-c2ccccc2C)oc1C (stereo unspecified)	-3	59*	6	12*	5	3	-3	5	Rin1 Abl conf=-1;GFP quencher=1
O=C(CCCSc1nc2ccccc2[nH]1)N1CCN(c2ccc([N+](=O)[O-])cc2)CC1	-7	9.2*	-3	-6	-30	55*	1	14
COc1ccc(OCC(O)Cn2cnc(-c3ccc(Br)cc3)c2)cc1 (stereo unspecified)	3	14*	-4	-6	-12	22*	1	8
CC(=O)c1ccc(NC(=O)CNc2cc(S(=O)(=O)N3CCOCC3)ccc2N2CCCC2)cc1	4	0	-7	0	-2	nt	nt	nt
Cc1cc(=O)[nH]c(N/N=C/c2c(C)nn(-c3ccccc3)c2C)n1	-5	-1	-13	1	19	nt	nt	nt
O=C(Cc1ccc(NC(=O)C2CCN(C(=O)CCc3ccccc3)CC2)cc1)Nc1ccc(C(=O)N2CCOCC2)cc1	-3	-1	4	4	-19	nt	nt	nt
Cc1cc2oc(=O)cc(CN3CCCCC3C)c2cc1C (stereo unspecified)	-5	0	1	2	1	nt	nt	nt
NCC1C2CCC(O2)C1CO (stereo unspecified)	-2	0	-5	2	6	nt	nt	nt
Cc1c(NS(=O)(=O)c2cccc(C(=O)OCC(=O)c3ccc(Cl)cc3)c2)c(=O)n(-c2ccccc2)n1C	-10	0	0	2	-10	nt	nt	nt
c1ccc(Nc2nc3ccccc3n3nnnc23)cc1	-2	0	-3	-1	28	nt	nt	nt
CCN(CC)S(=O)(=O)c1ccc(N2CCN(CCOc3ccc(OC)cc3)CC2)nc1	2	-1	2	4	-14	nt	nt	nt
O=C(NCCN1CCOCC1)c1cc(-c2ccccc2)nc2ccccc12	12	0	4	-2	4	nt	nt	nt
Cc1ccc2nc(/C(C#N)=C/c3cn[nH]c3-c3ccc(F)cc3)[nH]c2c1	-8	24*	-7	-3	24	51*	57*	47*
O=C(NC(=S)Nc1ccc2cn[nH]c2c1)c1ccccc1	-8	0	3	0	0	nt	nt	nt
COc1ccc(CCC(=O)Nc2c(-c3ccc(N(C)C)cc3)[nH][nH]c2=O)cc1	nt	14*	nt	32*	-13	3	2	-1	Rin1 Abl conf=40*;GFP quencher=-2;GFP quench DR=>68
CCCN(CCC)CCNc1c(NC2CCN(C(=O)OCC)CC2)c(=O)c1=O	2	-1	-5	-6	-3	nt	nt	nt
CCOC(=O)c1ccc(NC(=O)CN2C(=O)C3C4C=CC(C4)C3C2=O)cc1 (stereo unspecified)	-6	0	0	2	-10	nt	nt	nt
CCN(CC)Cc1cc(Nc2c3ccccc3nc3c4ccccc4n(C)c23)cc(CN(CC)CC)c1O	10	0	-4	-14	9	nt	nt	nt
COc1cc2nc(Nc3cccc(F)c3)nc(N)c2cc1OC	-6	9.1*	-6	8.9*	46	29*	12	25*	Rin1 Abl conf=13*;GFP quencher=1
c1ccc(CNc2nc(NCCc3ccncc3)c3sccc3n2)cc1	nt	12*	nt	20*	-22	33*	9	19*	Rin1 Abl conf=10*;GFP quencher=0
SMILES	PKA-R1A act	Tb MetRS inh	PKA-R2B activ	Rin1-Abl PPI inh	Cardio protect	Tb MetRS conf	Jurkat tox	TbMetRS FP orth	others
OC(c1cc(Cl)cc(Cl)c1)c1ncc(-c2cccc(F)c2)[nH]1 (stereo unspecified)	nt	42*	nt	-2	-21	77*	-1	55*
O=C(Cn1c(=O)oc2ccccc21)Nc1ccc2c(c1)OCCO2	1	-1	-8	3	-3	nt	nt	nt
COc1ccc(CNC(=O)CSc2nnc3c(n2)[nH]c2ccc(OC)cc23)cc1	0	7.6*	1	0	-2	35*	-1	22*
NC(Cc1ccc(C(F)(F)F)cc1)c1csc(NC(=O)Nc2ccccc2Cl)n1 (stereo unspecified)	nt	0	nt	0	-17	nt	nt	nt
CCCCn1c(NC(=O)c2ccccc2)c(C#N)c2nc3ccccc3nc21	-1	11*	-12	12*	-3	15*	4	7	Rin1 Abl conf=6;GFP quencher=2
O=C(NCc1ccccc1)c1cc(C2CCCCN2C(=O)OCCF)on1 (stereo unspecified)	nt	0	nt	2	6	nt	nt	nt
C=CCN(C(=O)c1csnn1)C(C(=O)NC1CCCC1)c1ccccc1F (stereo unspecified)	-10	0	3	1	2	nt	nt	nt
O=C(C[C@H]1C(=O)N(c2ccccc2)C[C@@H]1Cc1ccccc1)Nc1ccc(Br)cc1	1	7.6*	-4	-1	-13	18*	3	11
Cc1ccc(SCCC(=O)N/N=C/c2ccccc2O)cc1	-6	18*	-6	-3	65*	80*	13	51*
C(=C/c1nccc2c1[nH]c1ccccc12)/c1ccc2c(c1)OCO2	-9	5.9*	-12	-12	6	3	42*	91*
